SMILES strings stand for the structures.

The record followed here is ChEMBL document CHEMBL3046072, “Plant P5C reductase as a new target for aminomethylenebisphosphonates” (J Agric Food Chem, 2007).

Assay [1] addresses T1, Pyrroline-5-carboxylate reductase (Arabidopsis thaliana) (UniProt P54904).
T1 sequence (whole entry): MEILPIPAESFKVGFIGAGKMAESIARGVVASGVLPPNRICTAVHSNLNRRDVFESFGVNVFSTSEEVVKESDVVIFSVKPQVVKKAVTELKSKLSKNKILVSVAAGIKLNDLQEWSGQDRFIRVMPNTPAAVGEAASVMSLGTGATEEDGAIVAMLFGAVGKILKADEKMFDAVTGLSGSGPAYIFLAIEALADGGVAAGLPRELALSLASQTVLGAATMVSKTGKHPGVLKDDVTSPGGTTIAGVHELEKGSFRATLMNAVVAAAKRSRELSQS
The assay can be described thus: Inhibition of Arabidopsis thaliana P5C reductase catalytic activity assessed as inhibition of NADH oxidation at 340 nm OD at 0.2 mM by NADH oxidation assay. Set-up: scale not given: the % may be the effect or the level left.

Assay [2] deals with T1, Pyrroline-5-carboxylate reductase (Arabidopsis thaliana). Nature of the assay: Inhibition of Arabidopsis thaliana P5C reductase catalytic activity assessed as […] at 535 nm OD at 0.5 mM by P5C utilization assay. Set-up: scale not given: the % may be the effect or the level left. The procedure, abridged:
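The partially purified Arabidopsis enzyme was run in the same Tris pH 8.0/MgCl2/DL-P5C/NADH mix with compound at 0.5 mM, at 35 °C. Aliquots taken every 40 s received Na acetate and 0.15% ninhydrin in acetic acid, then 10 min at 55 °C. Residual P5C was read at 535 nm (ε 4600 M⁻¹ cm⁻¹). At least three replicates; activity given as % of untreated control.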

The target of assay [3] is T2, Pyrroline-5-carboxylate reductase (Arabidopsis thaliana, UniProt P54904).
T2 sequence (P54904 whole entry): T1 sequence (whole entry)
The assay can be described thus: Noncompetitive inhibition of Arabidopsis thaliana P5C reductase by Lineweaver-Burk plot in presence of NADPH.

The target of assay [4] is 3-phosphoshikimate 1-carboxyvinyltransferase (Spinacia oleracea). Nature of the assay: Inhibition of Spinacia oleracea (spinach) EPSP synthase activity. The settings on record: read-out: I50.
For assay [5], the target named is T2, Pyrroline-5-carboxylate reductase. The assay can be described thus: Uncompetitive inhibition of Arabidopsis thaliana P5C reductase by Dixon plot.
Assay [6] concerns the target 3-phosphoshikimate 1-carboxyvinyltransferase (Nicotiana tabacum). The assay can be described thus: Inhibition of EPSP synthase in Nicotiana tabacum (tobacco) cells. As to conditions: read-out: I50.
Assay [7] addresses T2, Pyrroline-5-carboxylate reductase. Nature of the assay: Noncompetitive inhibition of Arabidopsis thaliana P5C reductase by Lineweaver-Burk plot.
Assay [8] has the same target. Nature of the assay: Inhibition of Arabidopsis thaliana P5C reductase catalytic activity. As to conditions: read-out: I50. An outline of the steps:
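P5C reductase partially purified from A. thaliana Columbia suspension-cultured cells by ammonium sulfate cut and two DEAE-Sephacel steps. Assay at 35 °C: 100 mM Tris-HCl pH 8.0, 0.1 mM MgCl2, 2 mM DL-P5C, 0.25 mM NADH. Read as NADH oxidation at 340 nm, or as P5C loss by ninhydrin at 535 nm. Inhibitor neutralised to pH 7.4, tested over 0.010–5 mM. I50 from regression of % control activity versus log concentration.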

Regarding `O=P(O)(O)C(Nc1ccccn1)P(=O)(O)O`, the Activity worked out at 114% in assay [1] and 104% in assay [2].

Consider `O=P(O)(O)C(NCc1ccccc1)P(=O)(O)O`, for which the values for the Activity in assay [1] and in assay [2] were 98.5% and 100%, respectively.

As for `O=P(O)(O)C(Nc1ccc(Cl)cn1)P(=O)(O)O`, the figures for the Activity in assay [1] and in assay [2] were 101% and 92.4%, respectively.

With `O=P(O)(O)C(Nc1ccc(I)cn1)P(=O)(O)O`, the Activity came to 106% in assay [1] and 89.9% in assay [2].

Turning to `Cc1cccc(NC(P(=O)(O)O)P(=O)(O)O)n1`, the Activity in assay [1] worked out at 88.7%; in assay [2], 103%.

As to `O=P(O)(O)C(Nc1ccnc(Cl)c1)P(=O)(O)O`, the Activity in assay [1] worked out at 91.2%; in assay [2], 97.9%.

As a reminder, the Ki is the dissociation constant of the complex between target and ligand, obtained from inhibition or displacement. As to `O=P(O)(O)C(Nc1cc(Cl)cc(Cl)c1)P(=O)(O)O` [(3,5-DICHLOROPHENYLAMINO)METHYLENEDIPHOSPHONIC ACID], the Ki in assay [3] was 230 µM; in assay [5], 10.3 µM; in assay [7] it was 199 µM. Besides, the Activity was determined as 37.7% in assay [1] and 28% in assay [2]. The IC50 in assay [4] and in assay [6] was 30 µM in each case.

For the compound `O=P(O)(O)C(Nc1ccc(Cl)nc1)P(=O)(O)O`, the Activity stood at 99.4% in assay [1] and 94.9% in assay [2].

Regarding `O=P(O)(O)C(Nc1ccncc1)P(=O)(O)O`, the Activity in assay [1] worked out at 115%; in assay [2] it was 101%.

Turning to `NC(P(=O)(O)O)P(=O)(O)O` [AMINOMETHYLENEBISPHOSPHONIC ACID], the figures for the Activity in assay [1] and in assay [2] were 106% and 84.6%, respectively. The IC50 in assay [8] turned out to be 44 µM.

For `O=P(O)(O)C(Nc1ncc(Cl)cc1Cl)P(=O)(O)O`, the Activity was 105% in assay [1] and 97% in assay [2].

In the case of `O=P(O)(O)C(Nc1ccccc1)P(=O)(O)O`, the Activity in assay [1] came out at 98.3%; in assay [2], 114%.

`O=P(O)(O)C(NCc1ccccn1)P(=O)(O)O`: the Activity in assay [1] worked out at 118%; in assay [2] it was 92.9%.

As for `O=P(O)(O)C(NCCc1ccc(O)cc1)P(=O)(O)O`, the Activity in assay [1] is 105%; in assay [2], 94.4%.

As for `O=P(O)(O)C(Nc1cccnc1)P(=O)(O)O`, the Activity stood at 109% in assay [1] and 102% in assay [2].

For `Cc1ccnc(NC(P(=O)(O)O)P(=O)(O)O)c1`, the Activity in assay [1] and in assay [2] was 106% each time.

`O=C(O)c1cccnc1NC(P(=O)(O)O)P(=O)(O)O`: the Activity is 96.3% in assay [1] and 94.1% in assay [2].

As to `O=C(O)c1cccc(NC(P(=O)(O)O)P(=O)(O)O)c1`, the Activity in assay [1] stood at 95%; in assay [2] it was 92.4%.

In the case of `O=P(O)(O)C(Nc1ncccn1)P(=O)(O)O`, the values for the Activity in assay [1] and in assay [2] were 110% and 91.7%, respectively.

For `O=P(O)(O)C(Nc1ncc(Br)cc1Br)P(=O)(O)O`, the Activity in assay [1] was determined as 92%; in assay [2], 99.8%.

`O=P(O)(O)C(Nc1ccc(Br)cn1)P(=O)(O)O`: the Activity in assay [1] came to 104%; in assay [2] it was 100%.

As for `Cc1nc(NC(P(=O)(O)O)P(=O)(O)O)c(Br)cc1Br`, the Activity in assay [1] turned out to be 66.1%; in assay [2], 54.8%. Further, the IC50 in assay [8] was 300 µM.

With `Cc1ccc(NC(P(=O)(O)O)P(=O)(O)O)cc1`, the Activity in assay [1] worked out at 110%; in assay [2], 98.2%.

As to `O=P(O)(O)C(NC1CCCCC1)P(=O)(O)O`, the figures for the Activity in assay [1] and in assay [2] were 108% and 93.8%, respectively.

As to `Cc1ccccc1CNC(P(=O)(O)O)P(=O)(O)O`, the Activity in assay [1] stood at 109%; in assay [2], 96.9%.

Consider `O=[N+]([O-])c1cccc(NC(P(=O)(O)O)P(=O)(O)O)c1`, for which the Activity in assay [1] was found to be 102%; in assay [2], 96.4%.
